The source of these data is ChEMBL document CHEMBL4177605, “3'-Hydroxy-3,4'-dimethoxyflavone blocks tubulin polymerization and is a potent apoptotic inducer in human SK-MEL-1 melanoma cells” (Bioorg Med Chem, 2017).

For test [1], the system named is SK-MEL-1. The experiment in a line: Cytotoxicity against human SK-MEL-1 cells assessed as reduction in cell viability after 72 hrs by MTT assay. Type of test: functional, cell-based. The following applies: SK-MEL-1, 72 h. Put shortly: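 1×10^4 exponentially growing cells were seeded with a range of compound concentrations for 72 h. MTT (0.5 mg/mL) was added for 4 h at 37 °C, and formazan was dissolved in 10% SDS/0.05 M HCl overnight at room temperature in the dark. A570 was read. IC50 was found by nonlinear regression for each experiment, with at least three independent experiments in triplicate.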

In test [2] the test system is SK-MEL-1. The experiment in a line: Cell cycle arrest in human SK-MEL-1 cells assessed as accumulation at sub-G1 phase at 3 uM after 24 hrs by propidium iodide staining-based flow cytometry (reference value: 4.5+/-1.6%). It is filed as functional.
In test [3] the test system is SK-MEL-1. The experiment in a line: Cell cycle arrest in human SK-MEL-1 cells assessed as accumulation at sub-G1 phase at 10 uM after 24 hrs by propidium iodide staining-based flow cytometry (reference value: 4.5+/-1.6%). Type of test: functional.
Test [4] relates to SK-MEL-1. The experiment in a line: Cell cycle arrest in human SK-MEL-1 cells assessed as accumulation at sub-G1 phase at 30 uM after 24 hrs by propidium iodide staining-based flow cytometry (reference value: 4.5+/-1.6%). Type of test: functional.
For test [5], the system named is SK-MEL-1. The experiment in a line: Cell cycle arrest in human SK-MEL-1 cells assessed as accumulation at G1 phase at 3 uM after 24 hrs by propidium iodide staining-based flow cytometry (reference value: 61.5+/-1.7%). Type of test: functional.
Test [6] has as its system SK-MEL-1. The experiment in a line: Cell cycle arrest in human SK-MEL-1 cells assessed as accumulation at G1 phase at 10 uM after 24 hrs by propidium iodide staining-based flow cytometry (reference value: 61.5+/-1.7%). It is filed as functional.
The subject of test [7] is SK-MEL-1. The experiment in a line: Cell cycle arrest in human SK-MEL-1 cells assessed as accumulation at G1 phase at 30 uM after 24 hrs by propidium iodide staining-based flow cytometry (reference value: 61.5+/-1.7%). Type of test: functional.
The test system of test [8] is SK-MEL-1. The experiment in a line: Cell cycle arrest in human SK-MEL-1 cells assessed as accumulation at S phase at 3 uM after 24 hrs by propidium iodide staining-based flow cytometry (reference value: 17.7+/-0.4%). It is filed as functional.
Test [9] concerns SK-MEL-1. The experiment in a line: Cell cycle arrest in human SK-MEL-1 cells assessed as accumulation at S phase at 10 uM after 24 hrs by propidium iodide staining-based flow cytometry (reference value: 17.7+/-0.4%). It is filed as functional.
In test [10] the test system is SK-MEL-1. The experiment in a line: Cell cycle arrest in human SK-MEL-1 cells assessed as accumulation at S phase at 30 uM after 24 hrs by propidium iodide staining-based flow cytometry (reference value: 17.7+/-0.4%). It is filed as functional.
Test [11] concerns SK-MEL-1. The experiment in a line: Cell cycle arrest in human SK-MEL-1 cells assessed as accumulation at G2/M phase at 3 uM after 24 hrs by propidium iodide staining-based flow cytometry (reference value: 16.1+/-0.2%). It is filed as functional.
For test [12], the system named is SK-MEL-1. The experiment in a line: Cell cycle arrest in human SK-MEL-1 cells assessed as accumulation at G2/M phase at 10 uM after 24 hrs by propidium iodide staining-based flow cytometry (reference value: 16.1+/-0.2%). Type of test: functional.
Test [13] concerns SK-MEL-1. The experiment in a line: Cell cycle arrest in human SK-MEL-1 cells assessed as accumulation at G2/M phase at 30 uM after 24 hrs by propidium iodide staining-based flow cytometry (reference value: 16.1+/-0.2%). It is filed as functional.
For test [14], the system named is SK-MEL-1. The experiment in a line: Induction of apoptosis in human SK-MEL-1 cells assessed as condensation of cell nuclei and chromatins at 30 uM after 24 hrs by bisbenzimide trihydrochloride staining-based fluorescent microscopic analysis. Type of test: functional. In outline:
(§1)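 Cells were treated with 30 µM for 24 h, then stained with bisbenzimide trihydrochloride. Nuclear chromatin condensation and fragmentation were viewed by fluorescence microscopy.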

In test [15] the test system is SK-MEL-1. The experiment in a line: Induction of apoptosis in human SK-MEL-1 cells assessed as chromatin fragmentation at 30 uM after 24 hrs by bisbenzimide trihydrochloride staining-based fluorescent microscopic analysis. Type of test: functional, cell-based. Put shortly: as §1
In test [16] the test system is SK-MEL-1. The experiment in a line: Induction of apoptosis in human SK-MEL-1 cells assessed as increase in caspase-3/7 activity by measuring DEVD-pNA substrate cleavage up to 30 uM after 24 hrs by Bradford dye binding assay. It is filed as functional, cell-based. In outline:
(§2)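 After treatment, cells were lysed in 50 mM HEPES pH 7.4, 1 mM DTT, 0.1 mM EDTA, 0.1% CHAPS. Protein was quantified by Bradford and equal amounts were used. DEVD-pNA (caspase-3/7), IETD-pNA (caspase-8) or LEHD-pNA (caspase-9) cleavage was read as net A405 increase at 37 °C. Results are fold increase over control, means ± SE of three experiments in triplicate.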

The test system of test [17] is SK-MEL-1. The experiment in a line: Induction of apoptosis in human SK-MEL-1 cells assessed as increase in caspase-3/7 activity by measuring DEVD-pNA substrate cleavage at 3 uM after 24 hrs by Bradford dye binding assay. Type of test: functional, cell-based. In outline:
as §2

Test [18] has as its system SK-MEL-1. The experiment in a line: Induction of apoptosis in human SK-MEL-1 cells assessed as increase in caspase-8 activity by measuring IETD-pNA substrate cleavage up to 30 uM after 24 hrs by Bradford dye binding assay. Type of test: functional, cell-based. Put shortly: as §2
Test [19] relates to SK-MEL-1. The experiment in a line: Induction of apoptosis in human SK-MEL-1 cells assessed as increase in caspase-8 activity by measuring IETD-pNA substrate cleavage at 3 uM after 24 hrs by Bradford dye binding assay. It is filed as functional, cell-based. In outline:
as §2

Test [20] has as its system SK-MEL-1. The experiment in a line: Induction of apoptosis in human SK-MEL-1 cells assessed as increase in caspase-9 activity by measuring LEHD-pNA substrate cleavage up to 30 uM after 24 hrs by Bradford dye binding assay. It is filed as functional, cell-based. In outline: as §2
Test [21] deals with SK-MEL-1. The experiment in a line: Induction of apoptosis in human SK-MEL-1 cells assessed as increase in caspase-9 activity by measuring LEHD-pNA substrate cleavage at 3 uM after 24 hrs by Bradford dye binding assay. It is filed as functional, cell-based. Put shortly:
as §2

Test [22] has as its system SK-MEL-1. The experiment in a line: Induction of apoptosis in human SK-MEL-1 cells assessed as cleavage of main executioner caspase up to 30 uM after 24 hrs by Western blot method. It is filed as functional, cell-based. In outline: (§3)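 Cells were treated with increasing concentrations for 24 h and washed in PBS. Whole-cell lysates were used for pro-caspase-3. For cytochrome c, a cytosolic fraction was prepared: cells swelled in hypotonic HEPES buffer with 250 mM sucrose, were lysed through a 22-gauge needle, and spun at 1000×g then 105000×g (45 min, 4 °C). Both were probed by immunoblotting.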

Test [23] concerns SK-MEL-1. The experiment in a line: Induction of apoptosis in human SK-MEL-1 cells assessed as increase in […] cytochrome c level by Western blot analysis. Type of test: functional, cell-based. Put shortly: as §3
The species entered for another test is Bos taurus. The experiment in a line: Inhibition of bovine tubulin polymerization measured at every 30 secs intervals for 50 mins in presence of GTP. Put shortly: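 Purified bovine tubulin without MAPs was incubated in 80 mM PIPES pH 7.0 with 1 mM GTP, 1 mM EGTA, 1 mM MgCl2 and 10% glycerol at 37 °C, across several compound concentrations. A340 was recorded every 30 s for 50 min. Taxol (10 µM) and colchicine (5 µM) served as promotion and inhibition controls.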

Test [24] concerns SK-MEL-1. The experiment in a line: Cytotoxicity against human SK-MEL-1 cells assessed as formation of unhealthy cells after 24 hrs by inverted phase contrast microscopic analysis. Type of test: functional, cell-based. In outline: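 Cells were grown in RPMI 1640 with 10% heat-inactivated FBS, 2 mM L-glutamine and penicillin/streptomycin (37 °C, 5% CO2). They were incubated with vehicle or increasing concentrations for 24 h, then imaged under an inverted phase-contrast microscope.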

Molecules are shown by their SMILES. Active and inactive are the calls of the source. The rule behind the calls is not given here. Bounds are passed on as bounds.

`COc1c(-c2ccc(O)cc2)oc2ccccc2c1=O`: the half-inhibitory concentration (IC50) in the test with SK-MEL-1 [1] stood at 91 µM.

Consider `COc1cc([C@@H]2c3cc4c(cc3[C@@H](O[C@@H]3O[C@@H]5CO[C@@H](C)O[C@H]5[C@H](O)[C@H]3O)[C@H]3COC(=O)[C@H]23)OCO4)cc(OC)c1O` [ETOPOSIDE], for which the IC50 with SK-MEL-1 [1] amounted to 8 µM.

Turning to `COc1ccc2c(=O)c(O)c(-c3ccc(O)cc3)oc2c1`, the half-inhibitory concentration (IC50) in the test on SK-MEL-1 [1] is greater than 100 µM.

Turning to `COc1ccc2c(=O)c(OC)c(-c3ccc(OC)c(O)c3)oc2c1`, in the test on SK-MEL-1 [1], the IC50 was 26.2 µM.

For `COc1c(-c2ccccc2O)oc2ccccc2c1=O`, the IC50 with SK-MEL-1 [1] was greater than 100 µM.

As to `COc1ccc(-c2oc3ccccc3c(=O)c2OC)cc1O`, the Activity in the test on SK-MEL-1 [2] stood at 15.9%; with SK-MEL-1 [3], 9.2%; with SK-MEL-1 [4], 21.9%; with SK-MEL-1 [5], 24.4%; with SK-MEL-1 [6], 14.4%; in the test with SK-MEL-1 [7] it was 30.7%. For the same molecule, the Activity was determined as 21.4% in the test with SK-MEL-1 [8]; 23.7% in the test on SK-MEL-1 [9]; 26.8% with SK-MEL-1 [10]; 37.9% with SK-MEL-1 [11]; 52.2% in the test on SK-MEL-1 [12]; 20.2% in the test with SK-MEL-1 [13]. Besides, in the test with SK-MEL-1 [23], the Activity entry was “Dose-dependent effect”. The result in the test with SK-MEL-1 [14], with SK-MEL-1 [15], with SK-MEL-1 [16], in the test with SK-MEL-1 [17], with SK-MEL-1 [18] and with SK-MEL-1 [19] was Active. Also, the outcome in the test on SK-MEL-1 [20], in the test with SK-MEL-1 [21], with SK-MEL-1 [22] and in the test on SK-MEL-1 [24] was Active. Further, the inhibition result in the test filed under Bos taurus is “Dose-dependent effect”. The IC50 in the test on SK-MEL-1 [1] was found to be 6.9 µM.

As for `COc1ccc2c(=O)c(O)c(-c3ccc(O)c(OC)c3)oc2c1`, the IC50 in the test on SK-MEL-1 [1] is 37 µM.

For `COc1ccc2c(=O)c(OC)c(-c3ccc(O)cc3)oc2c1`, the IC50 in the test on SK-MEL-1 [1] was greater than 100 µM.

In the case of `COc1ccc2c(=O)c(OC)c(-c3ccc(O)c(OC)c3)oc2c1`, in the test with SK-MEL-1 [1], the IC50 is 52 µM.

For `O=c1c(O)c(-c2ccc(O)cc2)oc2ccccc12`, the IC50 with SK-MEL-1 [1] was greater than 100 µM.

Turning to `O=c1c(O)c(-c2ccccc2O)oc2ccccc12`, the concentration for half-maximal inhibition (IC50) in the test on SK-MEL-1 [1] is greater than 100 µM.

In the case of `COc1ccc2c(=O)c(O)c(-c3ccc(OC)c(O)c3)oc2c1`, in the test on SK-MEL-1 [1], the IC50 turned out to be 15.5 µM.

Turning to `COc1ccc(-c2oc3ccccc3c(=O)c2O)cc1O`, in the test on SK-MEL-1 [1], the IC50 amounted to 32.6 µM.

For `COc1cc(-c2oc3ccccc3c(=O)c2OC)ccc1O`, the IC50 in the test on SK-MEL-1 [1] was 79 µM.

On to `COc1cc(-c2oc3ccccc3c(=O)c2O)ccc1O`, for which the IC50 with SK-MEL-1 [1] was 22 µM.

For `COc1ccc2c(=O)c(O)c(-c3ccccc3O)oc2c1`, the IC50 in the test with SK-MEL-1 [1] was greater than 100 µM.
